Measured values pooled from the literature.
Each line is one published result; the experiments were not run side by side.
Target: Rhodopsin kinase GRK1 (GRK1, Homo sapiens, UniProt Q15835)
Sequence (Q15835 1-563, as in one of the studies): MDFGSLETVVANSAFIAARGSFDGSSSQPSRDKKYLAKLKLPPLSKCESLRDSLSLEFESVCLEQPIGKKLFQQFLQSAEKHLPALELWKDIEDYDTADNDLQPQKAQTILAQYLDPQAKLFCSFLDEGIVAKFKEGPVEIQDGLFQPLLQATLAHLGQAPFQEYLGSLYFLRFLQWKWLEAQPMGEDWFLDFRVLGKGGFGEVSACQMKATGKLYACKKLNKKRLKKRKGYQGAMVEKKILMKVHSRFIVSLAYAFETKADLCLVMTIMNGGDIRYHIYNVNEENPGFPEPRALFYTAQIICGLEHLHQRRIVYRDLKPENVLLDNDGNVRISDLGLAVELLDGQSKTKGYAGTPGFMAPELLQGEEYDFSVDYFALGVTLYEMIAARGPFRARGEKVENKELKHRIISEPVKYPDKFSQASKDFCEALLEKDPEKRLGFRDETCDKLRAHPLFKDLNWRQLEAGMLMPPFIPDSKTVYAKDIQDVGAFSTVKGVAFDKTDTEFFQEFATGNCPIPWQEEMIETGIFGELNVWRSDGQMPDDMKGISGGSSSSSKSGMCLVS

O=C(NCCCN1CCOCC1)c1ccc(Nc2ncc(Cl)c(-c3ccc(Cl)s3)n2)cc1  remaining binding (binding; competition with immobilised ligand; 1 µM): 100%
COc1ncc2cc3ccccc3nc2c1C#N  remaining binding (cell-free assay; competition with immobilised ligand; 5 µM): 98%
CNC(=O)[C@@H]1CC[C@@H](n2c(-c3ccc4cnccc4c3)nc3ccc(C(=O)NCc4cccc(C(N)=O)c4)cc32)C1  remaining binding (binding; competition with immobilised ligand; 1 µM): 67%
CCN1CCN(Cc2ccc(C(=O)Nc3ccc(C)c(Oc4ccc5c(c4)CC(=O)N5)c3)cc2C(F)(F)F)CC1  remaining binding (binding; competition with immobilised ligand; 1 µM): 100%
CN([C@@H]1CCc2c(CC(=O)O)c3cc(S(C)(=O)=O)ccc3n2C1)S(=O)(=O)c1ccc(F)cc1  remaining binding (cell-free assay; competition with immobilised ligand; 1 µM): 70%
C=CC(=O)N1CCC(C(=O)NCC(=O)N2CCN(c3nc(-c4cnc(N)nc4C(F)F)nc(N4CCOCC4)n3)CC2)CC1  remaining binding (binding; competition with immobilised ligand; 1 µM): 67%
O=C(NCC1CCOCC1)c1n[nH]cc1NC(=O)c1c(F)cccc1F  remaining binding (binding; competition with immobilised ligand; 1 µM): 77%
N[C@H]1CCN(c2nccc(-c3cnn4ncccc34)n2)C1  remaining binding (binding; 1 µM): 100%
CS(=O)(=O)N1CCCC(NC(=O)[C@H](CCC2CCCCC2)NC(=O)c2ccc(CNc3ncnc4c3nnn4-c3ccccc3)cc2)C1 (stereo partly shown)  remaining binding (cell-free assay; competition with immobilised ligand; 0.1 µM): 94%
C[C@@H]1CCN(c2nccc(-c3cnn4ncccc34)n2)C1  remaining binding (binding; 1 µM): 77%
CS(=O)(=O)c1cc(C2(NC(=O)c3cncc4c3cnn4-c3ccc(F)cc3)CC2)ccn1  remaining binding (cell-free assay; competition with immobilised ligand; 1 µM): 87%
CC1CCCN1c1nccc(-c2cnn3ncccc23)n1 (stereo not shown)  remaining binding (binding; 1 µM): 82%
C[C@@]1(Cc2ccc(C#N)cc2)C(=O)N(c2cc(Cl)cc(Cl)c2)c2ncc(C(=O)NC3(c4nc(C5CCC5)no4)CC3)n21  remaining binding (cell-free assay; competition with immobilised ligand; 1 µM): 100%
O=C(c1ccc(Nc2nccc(-c3cc4ccccc4s3)n2)cc1)N1CCC(N2CCCC2)CC1  remaining binding (binding; competition with immobilised ligand; 1 µM): 93%
C[C@@H](c1ccc(-n2cnc3c(N)ncnc32)cc1)N1CCc2nn(C)c(Cc3ccccc3)c2C1=O  remaining binding (binding; competition with immobilised ligand; 0.1 µM): 76%
COc1ccnn2ncc(-c3ccnc(N(C)C)n3)c12  remaining binding (binding; 1 µM): 82%
CCC(=O)N[C@@H]1CC[C@H](C(=O)N(C)c2ccc(-c3nc4ccccc4o3)cc2)C1  remaining binding (cell-free assay; competition with immobilised ligand; 1 µM): 76%
c1cnn2ncc(-c3ccnc(N4CCC45COC5)n3)c2c1  remaining binding (binding; 1 µM): 61%
O=C(c1ccc(Nc2ncc(Cl)c(-c3ccc(Cl)s3)n2)cc1)N1CCC(N2CCCC2)CC1  remaining binding (binding; competition with immobilised ligand; 1 µM): 100%
